Reference: ChEMBL document CHEMBL1124832, “Functionalized congener approach for the design of novel muscarinic agents. Synthesis and pharmacological evaluation of N-methyl-N-[4-(1-pyrrolidinyl)-2-butynyl] amides” (J Med Chem, 1990)

How the values were obtained:
[1] = target: T1, Muscarinic acetylcholine receptor M4 (Rattus norvegicus) (UniProt P08485); assay: Percent inhibition against muscarinic acetylcholine receptor M4 from NG108-15 cell line; type: cell-based; design: concentration or dose not given beside the values
T1 sequence (whole entry): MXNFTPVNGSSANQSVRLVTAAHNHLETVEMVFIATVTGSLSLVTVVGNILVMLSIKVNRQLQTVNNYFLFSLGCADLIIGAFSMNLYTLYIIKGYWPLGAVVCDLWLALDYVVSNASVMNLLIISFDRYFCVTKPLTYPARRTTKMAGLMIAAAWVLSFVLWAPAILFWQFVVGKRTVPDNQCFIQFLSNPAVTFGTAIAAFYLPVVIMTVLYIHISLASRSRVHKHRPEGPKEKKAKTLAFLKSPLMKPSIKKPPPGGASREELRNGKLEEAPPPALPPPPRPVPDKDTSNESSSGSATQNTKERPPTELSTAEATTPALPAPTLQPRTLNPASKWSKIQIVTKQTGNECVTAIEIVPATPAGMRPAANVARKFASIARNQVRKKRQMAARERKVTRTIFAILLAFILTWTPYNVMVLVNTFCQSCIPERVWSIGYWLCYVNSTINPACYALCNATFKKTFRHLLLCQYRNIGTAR
Summary of the method: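 NG108-15 cells grown to 90% confluence and preincubated 10 min at 37 °C in 1 mM IBMX in DMEM-Hepes. Compound (100 µM final) and PGE1 (5 µM final) were added for 15 min at 37 °C. cAMP was extracted in 0.1 N HCl for 30 min at room temperature, lyophilized and measured by radioimmunoassay. Reported as percent inhibition versus no-compound control; three trials in triplicate.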

[2] = target: Muscarinic acetylcholine receptor M3 (Homo sapiens) (UniProt P20309); assay: Percent increase in [3H]myo-inositol at muscarinic acetylcholine receptor M3 from SK-N-SH human neuroblastoma cells; type: cell-based; design: concentration or dose not given beside the values
Chain of Muscarinic acetylcholine receptor M3 (Homo sapiens) (P20309 whole entry, looked up): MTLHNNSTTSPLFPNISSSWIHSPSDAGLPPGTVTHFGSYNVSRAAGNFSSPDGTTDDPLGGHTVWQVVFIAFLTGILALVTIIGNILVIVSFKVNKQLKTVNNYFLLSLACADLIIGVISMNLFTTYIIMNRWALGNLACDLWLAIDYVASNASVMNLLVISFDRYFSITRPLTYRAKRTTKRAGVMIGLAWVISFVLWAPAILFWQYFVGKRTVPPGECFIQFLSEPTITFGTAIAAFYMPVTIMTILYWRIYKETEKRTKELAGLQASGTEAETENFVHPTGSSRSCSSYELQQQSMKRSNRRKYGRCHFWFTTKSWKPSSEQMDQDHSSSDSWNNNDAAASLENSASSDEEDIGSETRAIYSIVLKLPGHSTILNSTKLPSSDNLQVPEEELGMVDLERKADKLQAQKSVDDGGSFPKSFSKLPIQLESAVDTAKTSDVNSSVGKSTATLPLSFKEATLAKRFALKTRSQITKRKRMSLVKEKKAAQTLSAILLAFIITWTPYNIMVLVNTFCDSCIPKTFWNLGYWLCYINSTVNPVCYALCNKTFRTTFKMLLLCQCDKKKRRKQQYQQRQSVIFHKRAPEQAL
Summary of the method: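 SK-N-SH cells grown in DMEM with 10% newborn calf serum and plated at 100000 cells/well. After 24 h they were labeled overnight with [3H]-myo-inositol (2 µCi/well). Cells were rinsed and preincubated 5 min at 37 °C in 10 mM LiCl DMEM-Hepes, then exposed to 100 µM final compound for 30 min at 37 °C. Reported as percent increase relative to oxotremorine M (100%); two or three trials in triplicate.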

[3] = target: Muscarinic acetylcholine receptor M3 (Homo sapiens) (UniProt P20309); assay: Percent binding affinity at muscarinic acetylcholine receptor M3 from SK-N-SH human neuroblastoma cells in presence of [3H]NMS; type: cell-based
Summary of the method: (§1)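 Crude membranes from confluent cells, lysed in 2 mM Tris-HCl (pH 7.1)/1 mM EDTA, homogenized, spun at 50000 g and stored at -70 °C. Membranes (150-300 µg protein) incubated 90 min at 37 °C with 0.5 nM [3H]NMS and 100 µM compound in DMEM-Hepes, then filtered on GF/B. Nonspecific binding taken with 1 µM atropine. Reported as percent displacement; two or three trials in triplicate.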

[4] = target: T1, Muscarinic acetylcholine receptor M4 (Rattus norvegicus); assay: Binding affinity at muscarinic acetylcholine receptor M4 from NG108-15 cell line in presence of [3H]-NMS; type: cell-based; summary of the method: as §1
[5] = test system: SK-N-SH; assay: Percent inhibition of stimulation of PI turnover of Oxotremorine M (100 uM) in SK-N-SH cells at 100 uM; type: functional, Homo sapiens
[6] = target: Muscarinic acetylcholine receptor; assay: Binding affinity was determined using [3H]-NMS for Muscarinic acetylcholine receptor in SK-N-SH neuroblastoma cells; type: cell-based, Homo sapiens
Summary of the method: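 SK-N-SH crude membranes from hypotonic lysis (2 mM Tris-HCl pH 7.1, 1 mM EDTA), 50000 g pellets. Competition used varied compound concentrations with 1 nM [3H]NMS in DMEM-Hepes, 60 min at 37°C, then GF/B filtration. Atropine defined nonspecific binding. Ki was obtained by Cheng-Prusoff from the [3H]NMS Kd (saturation, 10 min at 37°C). Means ± SEM of three determinations in duplicate.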

| Structure (SMILES) | Activity [1] [%] | Activity [2] [%] | Affinity [3] [%] | Affinity [4] [%] | Inhibition [5] [%] | Ki [6] [µM] |
| --- | --- | --- | --- | --- | --- | --- |
| CC(=O)NCCCCC(=O)N(C)CC#CCN1CCCC1 | 5.2 | < 1 | 29.4 | 17.9 | – | – |
| CN(CC#CCN1CCCC1)C(=O)CCNC(=O)OC(C)(C)C | 12.5 | < 1 | 45.1 | 36.3 | – | – |
| CC(=O)NCCC(=O)N(C)CC#CCN1CCCC1.O=C(O)C(=O)O | 10.2 | < 1 | 67.4 | 67.7 | 43 | – |
| CC(=O)N(C)CC#CCN1CCCC1 | 63.2 | 48 | 88.8 | 79.6 | – | 4.96 |
| CN(CC#CCN1CCCC1)C(=O)CCCCNC(=O)OC(C)(C)C | 0.5 | 1 | 32.1 | 26.7 | – | – |
| CN(CC#CCN1CCCC1)C(=O)CCCCCNC(=O)CN | < 1 | < 1 | 65 | 57 | – | – |
| CC(=O)NCC(=O)N(C)CC#CCN1CCCC1 | 14.1 | 8 | 12.5 | 24 | – | – |
| CC(=O)NCCCCCC(=O)N(C)CC#CCN1CCCC1 | 3 | 1 | 17.4 | 22.7 | – | – |
| COC(=O)CCC(=O)N(C)CC#CCN1CCCC1 | < 1 | < 1 | 28 | 7 | – | – |
| CN(CC#CCN1CCCC1)C(=O)c1ccccc1 | < 1 | 8 | 40 | 25 | – | – |
| CN(CC#CCN1CCCC1)C(=O)CCCN | 3.7 | < 1 | 20 | 12.1 | – | – |
| CN(CC#CCN1CCCC1)C(=O)CCC(=O)NCCN | < 1 | < 1 | 25 | 14 | – | – |
| CN(CC#CCN1CCCC1)C(=O)CCCCCNC(=O)c1ccccc1 | < 1 | < 1 | 51.7 | 52.8 | – | – |
| CN(CC#CCN1CCCC1)C(=O)CCCNC(=O)CN | < 1 | 7 | 47 | 31 | – | – |
| CN(CC#CCN1CCCC1)C(=O)CCCNC(=O)CCN | < 1 | 7 | 40.5 | 29 | – | – |
| CC(=O)NCCCCCCC(=O)N(C)CC#CCN1CCCC1 | 6.9 | 1 | 24.6 | 20.4 | – | – |
| CN(CC#CCN1CCCC1)C(=O)CCCNC(=O)c1ccccc1 | < 1 | < 1 | 30.3 | 27.7 | – | – |
| CN(CC#CCN1CCCC1)C(=O)CN | 26.1 | < 1 | 17.3 | 23.5 | – | – |
| CN(CC#CCN1CCCC1)C(=O)CCCCCNC(=O)CCN | < 1 | 7 | 70.5 | 56.8 | – | – |
| CN(CC#CCN1CCCC1)C(=O)CCCNC(=O)CNC(=O)OC(C)(C)C | < 1 | < 1 | 37.5 | 24.4 | – | – |

| Structure (SMILES) | Activity [1] [%] | Activity [2] [%] | Affinity [3] [%] | Affinity [4] [%] | Inhibition [5] [%] | Ki [6] [µM] |
| --- | --- | --- | --- | --- | --- | --- |
| CN(CC#CCN1CCCC1)C(=O)c1cccc(Cl)c1 | < 1 | 4 | 55 | 34 | – | – |
| CN(CC#CCN1CCCC1)C(=O)CCCCCCN.O=C(O)C(F)(F)F.O=C(O)C(F)(F)F | 3 | < 1 | 81.9 | 72.1 | – | 6.7 |
| CN(CC#CCN1CCCC1)C(=O)CCN.O=C(O)C(F)(F)F.O=C(O)C(F)(F)F | 20.8 | < 1 | 18.1 | 15.1 | 20 | – |
| C[N+](C)(C)CC#CCN1CCCC1=O | 64.1 | 100 | 52.1 | 96.2 | – | – |
| CN(CC#CCN1CCCC1)C(=O)CCCCCCCNC(=O)OC(C)(C)C.O=C(O)C(=O)O | < 1 | < 1 | 92.1 | 89 | – | 4.9 |
| CN(CC#CCN1CCCC1)C(=O)CCCCCN.O=C(O)C(F)(F)F.O=C(O)C(F)(F)F | 14.3 | < 1 | 55.9 | 37.9 | 47 | – |
| CN(CC#CCN1CCCC1)C(=O)CCC(=O)O | < 1 | < 1 | 6 | 0 | – | – |
| CC(=O)NCCCC(=O)N(C)CC#CCN1CCCC1 | 8 | 14 | 15.6 | 19.1 | – | – |
| CN(CC#CCN1CCCC1)C(=O)CCCCCCNC(=O)OC(C)(C)C.O=C(O)C(=O)O | < 1 | < 1 | 81.4 | 77.9 | – | 10.9 |
| CN(CC#CCN1CCCC1)C(=O)CNC(=O)OC(C)(C)C | 7 | < 1 | 40 | 32.6 | – | – |
| CC(=O)NCCCCCCCC(=O)N(C)CC#CCN1CCCC1 | < 1 | < 1 | 59.1 | 50.4 | – | – |
| CN(CC#CCN1CCCC1)C(=O)CCCNC(=O)CCNC(=O)OC(C)(C)C | < 1 | < 1 | 39.2 | 38.8 | – | – |
| CC(=O)N(C)C(C)C#CCN1CCCC1 (stereo unspecified) | 36 | < 1 | 99 | 97 | – | 0.33 |
| CN(CC#CCN1CCCC1)C(=O)CCCCCNC(=O)OC(C)(C)C | < 1 | < 1 | 39.1 | 31.9 | – | – |
| CN(CC#CCN1CCCC1)C(=O)CCCCCNC(=O)CCNC(=O)OC(C)(C)C | < 1 | < 1 | 59.1 | 57.3 | – | – |
| CN(CC#CCN1CCCC1)C(=O)CCCCCNC(=O)CNC(=O)OC(C)(C)C | < 1 | 3 | 52.6 | 52.3 | – | – |
| CN(CC#CCN1CCCC1)C(=O)CCCNC(=O)OC(C)(C)C | 3.5 | < 1 | 32.1 | 24.4 | – | – |
| CN(CC#CCN1CCCC1)C(=O)CCCCN.O=C(O)C(F)(F)F.O=C(O)C(F)(F)F | 15.8 | < 1 | 34.4 | 22.4 | 44 | – |
| CN(CC#CCN1CCCC1)C(=O)CCCCCCCN.O=C(O)C(F)(F)F.O=C(O)C(F)(F)F | < 1 | < 1 | 93.7 | 92.3 | – | 1.4 |
